T cruzi repl = inhibitors of intracellular T. cruzi growth, primary screen, luminescence, NIH3T3 host cells; 1.4% of 300,000 active; T. cruzi beta-gal in NIH3T3, 90 h; inhibition, % (no concentration beside the values);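 active means mean inhibition across valid replicates above about 55%, limit read from the data; inconclusive means mean below that limit but half or more replicates reach it; inactive means mean below it, under half of replicates reach it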;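 further: signal also drops with host cell toxicity which is not excluded here; 0% = plate median of DMSO wells and 100% = zero luminescence signal; higher percent means less beta-gal luminescence so fewer parasites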
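System: NIH/3T3 fibroblasts plus reporter T. cruzi. Medium: DMEM plus 2% FBS. Probe or stimulus: 5000 reporter trypomastigotes per well. Compound: single 50 nL compound addition per well in DMSO. Incubation: co-culture of at least 90 h after 3 h attachment. Detection: GalScreen β-gal luminescence, detergent lysis, 60 min. Evaluation: parasite load inhibition, %.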
697 NFkB inh = inhibitors of PMA/ionomycin-induced NF-kB reporter, 697 cells, primary screen, B-cell NF-kB inhibitor project, cell-based, luminescence, uHTS | AID 435022, 2010 | 697 B-cell NF-kB luciferase reporter, 16 h | 0.33% of 330,000 active | inhibition, % at 4 µM; in the data active means inhibition above about 35%
Jurkat NFkB inh = inhibitors of induced NF-kB luciferase reporter, primary screen, TCR NF-kB activation inhibitor project, cell-based, luminescence, uHTS | Jurkat, PMA/ionomycin-induced NF-kB luciferase reporter | inhibition, % at 4 µM | 0.53% of 330,000 active; in the data active means inhibition above about 50%
HSF1 inh = HSF1 inhibitors in luciferase reporter cells, primary screen, cell-based, NIH3T3, luminescence. 0.77% of 300,000 active. activity change, negative = inhibition, % at 7.5 µM (by protocol). NIH3T3-HGL HSE-luciferase, MG132-induced, luminescence 8 h; stronger effect = lower value;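 active means more than half of replicate wells show activity change below -50%, luminescence cut by over half; inconclusive means some wells, but at most half, below -50%; inactive means no replicate well below -50%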;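 further: luciferase reports HSF-1 transcriptional activity via heat shock element; 0% = median of DMSO wells and -100% = zero luminescence signal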
GPR7 antagonist = GPR7 receptor antagonists, primary screen, cell-based, fluorescence, single concentration. Neuropeptides B/W receptor type 1 (Homo sapiens), P48145. GPR7-expressing cells, fluorescence antagonist assay. inhibition, % at 4.4 µM. 1.1% of 290,000 active; in the data active means inhibition above about 16%, passing the limit was not always enough;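 further: cells stimulated with the agonist NPW; 0% = agonist with vehicle and 100% = vehicle without agonist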
Target sequence (P48145 whole entry, looked up): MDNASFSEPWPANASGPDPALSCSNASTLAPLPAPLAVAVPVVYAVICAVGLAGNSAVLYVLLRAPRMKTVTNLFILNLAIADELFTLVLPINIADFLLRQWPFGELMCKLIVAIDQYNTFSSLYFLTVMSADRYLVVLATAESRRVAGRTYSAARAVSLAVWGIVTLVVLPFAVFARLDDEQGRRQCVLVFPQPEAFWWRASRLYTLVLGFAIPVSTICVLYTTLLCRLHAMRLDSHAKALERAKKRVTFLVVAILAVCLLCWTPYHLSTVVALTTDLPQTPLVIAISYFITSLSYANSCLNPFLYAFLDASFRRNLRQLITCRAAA
HSF-1 act = HSF-1 activators, primary screen, NIH3T3-HGL cells, MG132 stress, luminescence, single point | NIH3T3-HGL HSF-1 luciferase reporter, 8 h; 100% = twice DMSO control signal | activation, % at 9 µM | 1.7% of 300,000 active | AID 504408, 2011;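 active means mean replicate activation of at least 50% with a set share of replicates each reaching 50%; inconclusive means only one of those two conditions met; inactive means mean below 50% and too few replicates reaching it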;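 further: 0% = median of the neutral control wells and 100% = twice that signal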
An asterisk follows results filed as active. Hits are enriched below; roughly 4.8% of the tested compounds scored in any of these assays.

`CCCCN(CC)C(=O)Cn1nc(Cc2ccncc2)c2ccccc2c1=O` gave T cruzi repl -2.9, 697 NFkB inh 0.0, Jurkat NFkB inh -7.5, HSF1 inh 5.6, GPR7 antagonist -2.1 and HSF-1 act 10.8.
For O=C1SCC(c2ccccc2)=NN1Cc1ccccc1 the results were T cruzi repl 20.7, 697 NFkB inh 12.5, Jurkat NFkB inh 1.9, HSF1 inh -59.1*, GPR7 antagonist 1.8 and HSF-1 act -67.9.
C/C(=N\N1C(=O)c2ccccc2NC1c1ccco1)c1ccccc1O (stereo not given) was read as T cruzi repl 61.1*, 697 NFkB inh -99.2, Jurkat NFkB inh -120.1, HSF1 inh 19.0, GPR7 antagonist -17.5 and HSF-1 act 44.8.
For O=c1c(=Nc2ccccc2O)c(=O)c2ccccc12 the results were T cruzi repl -40.2, 697 NFkB inh 0.7, Jurkat NFkB inh -30.9, HSF1 inh 20.0, GPR7 antagonist -6.7 and HSF-1 act 55.1*.
For Cn1cc([N+](=O)[O-])c(C(=O)Nc2ccc(Br)cn2)n1 the results were T cruzi repl -30.6, 697 NFkB inh 20.7, Jurkat NFkB inh -0.5, HSF1 inh 60.2, GPR7 antagonist -8.8 and HSF-1 act 53.4*.
Screening Cc1cc2nc(CS)[nH]c2cc1C returned T cruzi repl -13.7, 697 NFkB inh 1.8, Jurkat NFkB inh -14.6, HSF1 inh 4.8, GPR7 antagonist -6.6 and HSF-1 act 8.8.
`Cc1ccc(C(=O)/C=C/N(C)C)o1` gave T cruzi repl -14.4, 697 NFkB inh 0.0, Jurkat NFkB inh -3.3, HSF1 inh 7.3, GPR7 antagonist -0.8 and HSF-1 act 10.2.
For O=C(Nc1cccc(O)c1)c1ccc([N+](=O)[O-])cc1Cl the results were T cruzi repl 12.3, 697 NFkB inh -32.1, Jurkat NFkB inh -55.1, HSF1 inh -8.3, GPR7 antagonist 6.2 and HSF-1 act 1.1.
CCN(CC)CCNc1ncnc2c1sc1nc(N3CCCC3)c3c(c12)CC(C)(C)OC3 was read as T cruzi repl 60.8*, 697 NFkB inh -33.2, Jurkat NFkB inh 0.1, HSF1 inh 4.5, GPR7 antagonist -9.6 and HSF-1 act -3.6.
For O=C1CC(=O)N(CCNc2ncc(C(F)(F)F)cc2Cl)C(=O)N1 the results were T cruzi repl -5.7, 697 NFkB inh -16.0, Jurkat NFkB inh 14.6, HSF1 inh 0.0, GPR7 antagonist 1.8 and HSF-1 act 20.2.
`C/C(=N\N1C(=O)c2ccccc2NC1c1ccccc1)c1ccccc1O` (stereo not given) gave T cruzi repl 65.6*, 697 NFkB inh -148.1, Jurkat NFkB inh -119.1, HSF1 inh 8.9, GPR7 antagonist -9.4 and HSF-1 act 32.7.
For NC(N)=N/N=C/c1ccc(OCc2ccc(Cl)cc2)cc1 the results were T cruzi repl 60.7*, 697 NFkB inh -132.5, Jurkat NFkB inh 34.4, HSF1 inh 13.3, GPR7 antagonist 15.5 and HSF-1 act -1.0.
Screening O=C(NCC(c1ccco1)N1CCN(c2ccccc2)CC1)C(=O)NC1CCCC1 (stereo not given) returned T cruzi repl -6.6, 697 NFkB inh -19.2, Jurkat NFkB inh -2.5, HSF1 inh -6.8 and HSF-1 act 2.4.
For COc1cccc(C(=O)CC(=O)C(=O)Nc2cccc([N+](=O)[O-])c2C)c1 the results were T cruzi repl 2.8, 697 NFkB inh 21.6, Jurkat NFkB inh 0.5, HSF1 inh -3.7, GPR7 antagonist -10.2 and HSF-1 act -4.8.
Screening CCOc1ccc(CCNC(=O)c2cccc(NC3=NC4CS(=O)(=O)CC4S3)c2)cc1 (stereo not given) returned T cruzi repl -9.5, 697 NFkB inh 7.7, Jurkat NFkB inh -4.4, HSF1 inh -4.2, GPR7 antagonist -1.4 and HSF-1 act -23.9.
CCCc1cc(C(=O)N/N=C/c2ccc(C)o2)c2ccccc2n1 was read as T cruzi repl 4.2, 697 NFkB inh -9.2, Jurkat NFkB inh 19.1, HSF1 inh -2.4, GPR7 antagonist 0.4 and HSF-1 act 16.1.
`CCN(C(=O)COc1cc(=O)n(CC)c2ccccc12)c1cc(Cl)ccc1OC` gave T cruzi repl 14.3, 697 NFkB inh -23.1, Jurkat NFkB inh 0.3, HSF1 inh 0.3, GPR7 antagonist 20.4* and HSF-1 act 8.0.
For O=C(CSc1ncnc2c1nnn2Cc1ccccc1)NC1CCCC1 the results were T cruzi repl 51.7, 697 NFkB inh -1.1, Jurkat NFkB inh -8.8, HSF1 inh 40.2, GPR7 antagonist -0.8 and HSF-1 act 57.8*.
`CC1(c2ccc([N+](=O)[O-])cc2)Nc2ccccc2S1` (stereo not given) gave T cruzi repl 1.9, 697 NFkB inh -30.9, Jurkat NFkB inh -36.4, HSF1 inh 3.2, GPR7 antagonist -9.3 and HSF-1 act 20.9.
CCn1c2ccccc2c2cc(NC(=O)CN3CCCC3)ccc21 was read as T cruzi repl -7.8, 697 NFkB inh 2.4, Jurkat NFkB inh -36.3, HSF1 inh 8.1, GPR7 antagonist -4.0 and HSF-1 act 6.1.
Screening CN(C(=O)c1c(Br)cnn1C)C12CC3CC(CC(C3)C1)C2 returned GPR7 antagonist -7.7.
For Cc1cc(N/N=C/c2ccc(O)cc2O)nc(-n2nc(C)cc2C)n1 the results were T cruzi repl 59.6*, HSF1 inh 16.7, GPR7 antagonist -9.7 and HSF-1 act 25.8.
For Cc1ccc(OC(=O)c2ccc3nc(C)sc3c2)cc1 the results were T cruzi repl -24.8, 697 NFkB inh -71.2, Jurkat NFkB inh -8.7, HSF1 inh -61.8*, GPR7 antagonist -2.3 and HSF-1 act -66.8.
`CC(=O)Nc1ccccc1Sc1ccccc1` gave T cruzi repl -14.9, 697 NFkB inh 17.0, Jurkat NFkB inh 4.2, HSF1 inh -0.1, GPR7 antagonist -16.6 and HSF-1 act -17.5.
`O=C1NC(c2ccc(Cl)cc2)Nc2ccccc21` (stereo not given) gave T cruzi repl -18.3, 697 NFkB inh -37.2, Jurkat NFkB inh -45.4, HSF1 inh 30.1, GPR7 antagonist 6.5 and HSF-1 act 70.1*.
`Cc1ccccc1CSc1nnc(-c2ccco2)n1Cc1ccco1` gave T cruzi repl 5.8, 697 NFkB inh -2.4, Jurkat NFkB inh -5.7, HSF1 inh 96.3, GPR7 antagonist 16.9* and HSF-1 act 117.2*.
